Results as given in ChEMBL document CHEMBL4689842, “EUbOPEN Chemogenomics Library wave 1” (2021).
Values joined by “and” are separate entries in the source; they are usually repeats but may differ in a detail not shown here. Equal entries are not always repeated.

Test system: U2OS
Test: Multiplex assay against U2OS
Format: toxicity, cell-based
Settings: human
Procedure, shortened: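 Phenotypes for tubulin, mitochondrial mass and membrane permeability are expressed as per cents of healthy-nucleus cells. Cells were stained live at seeding with Hoechst33342, BioTracker Green Microtubule Cytoskeleton Dye, MitoTracker Red and Annexin V Alexa Fluor 680, then imaged after compound addition on a CQ1 microscope at 37°C and 5% CO2. Machine-learning gating in CellPathfinder separated Hoechst high-intensity objects from normal cells, divided normal cells by nuclear state (healthy, pyknosed, fragmented) and divided pyknosed cells into mitotic or apoptotic.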

[1] = 12 h, 1 µM, compound concentration 1 uM, replicate 1
[2] = 12 h, 1 µM, compound concentration 1 uM, replicate 2
[3] = 12 h, 10 µM, compound concentration 10 uM, replicate 1
[4] = 12 h, 10 µM, compound concentration 10 uM, replicate 2
[5] = 24 h, 1 µM, compound concentration 1 uM, replicate 1
[6] = 24 h, 1 µM, compound concentration 1 uM, replicate 2
[7] = 24 h, 10 µM, compound concentration 10 uM, replicate 1
[8] = 24 h, 10 µM, compound concentration 10 uM, replicate 2
[9] = 48 h, 1 µM, compound concentration 1 uM, replicate 1
[10] = 48 h, 1 µM, compound concentration 1 uM, replicate 2
[11] = 48 h, 10 µM, compound concentration 10 uM, replicate 1
[12] = 48 h, 10 µM, compound concentration 10 uM, replicate 2

SMILES: CN(C)C(=O)/C(C#N)=C/c1ccc(-c2nc3cnc4[nH]ccc4c3n2C2CCCCC2)o1
- Population Apoptotic (%) [1]: 60%
- Population Fragmented Nuclei (%) [1]: 17%
- Population Healthy Nuclei (%) [1]: 69%
- Population Hoechst High Intensity Objects (%) [1]: 8%
- Population Membrane Permeable-Phenotype (%) [1]: 5%
- Population Mitochondria Different-Phenotype (%) [1]: 14%
- Population Mitotic Cells (%) [1]: 40%
- Population Normal (%) [1]: 91%
- Population Pyknosed Nuclei (%) [1]: 13%
- Population Tubulin-Different-Phenotype (%) [1]: 8%
- Total Cell Count [1]: 122
- Population Apoptotic (%) [2]: 57%
- Population Fragmented Nuclei (%) [2]: 4%
- Population Healthy Nuclei (%) [2]: 87%
- Population Hoechst High Intensity Objects (%) [2]: 2%
- Population Membrane Permeable-Phenotype (%) [2]: 2%
- Population Mitochondria Different-Phenotype (%) [2]: 6%
- Population Mitotic Cells (%) [2]: 42%
- Population Normal (%) [2]: 97%
- Population Pyknosed Nuclei (%) [2]: 7%
- Population Tubulin-Different-Phenotype (%) [2]: 24%
- Total Cell Count [2]: 75
- Population Apoptotic (%) [3]: 19%
- Population Fragmented Nuclei (%) [3]: 17%
- Population Healthy Nuclei (%) [3]: 56%
- Population Hoechst High Intensity Objects (%) [3]: 49%
- Population Membrane Permeable-Phenotype (%) [3]: 12%
- Population Mitochondria Different-Phenotype (%) [3]: 55%
- Population Mitotic Cells (%) [3]: 80%
- Population Normal (%) [3]: 50%
- Population Pyknosed Nuclei (%) [3]: 25%
- Population Tubulin-Different-Phenotype (%) [3]: 75%
- Total Cell Count [3]: 167
- Population Apoptotic (%) [4]: 18%
- Population Fragmented Nuclei (%) [4]: 20%
- Population Healthy Nuclei (%) [4]: 62%
- Population Hoechst High Intensity Objects (%) [4]: 54%
- Population Membrane Permeable-Phenotype (%) [4]: 13%
- Population Mitochondria Different-Phenotype (%) [4]: 63%
- Population Mitotic Cells (%) [4]: 81%
- Population Normal (%) [4]: 45%
- Population Pyknosed Nuclei (%) [4]: 17%
- Population Tubulin-Different-Phenotype (%) [4]: 70%
- Total Cell Count [4]: 91
- Population Apoptotic (%) [5]: 75%
- Population Fragmented Nuclei (%) [5]: 12%
- Population Healthy Nuclei (%) [5]: 79%
- Population Hoechst High Intensity Objects (%) [5]: 5%
- Population Membrane Permeable-Phenotype (%) [5]: 4%
- Population Mitochondria Different-Phenotype (%) [5]: 8%
- Population Mitotic Cells (%) [5]: 25%
- Population Normal (%) [5]: 94%
- Population Pyknosed Nuclei (%) [5]: 8%
- Population Tubulin-Different-Phenotype (%) [5]: 6%
- Total Cell Count [5]: 133
- Population Apoptotic (%) [6]: 54%
- Population Fragmented Nuclei (%) [6]: 5%
- Population Healthy Nuclei (%) [6]: 84%
- Population Hoechst High Intensity Objects (%) [6]: 4%
- Population Membrane Permeable-Phenotype (%) [6]: 2%
- Population Mitochondria Different-Phenotype (%) [6]: 10%
- Population Mitotic Cells (%) [6]: 45%
- Population Normal (%) [6]: 95%
- Population Pyknosed Nuclei (%) [6]: 9%
- Population Tubulin-Different-Phenotype (%) [6]: 36%
- Total Cell Count [6]: 81
- Population Apoptotic (%) [7]: 34%
- Population Fragmented Nuclei (%) [7]: 17%
- Population Healthy Nuclei (%) [7]: 56%
- Population Hoechst High Intensity Objects (%) [7]: 44%
- Population Membrane Permeable-Phenotype (%) [7]: 15%
- Population Mitochondria Different-Phenotype (%) [7]: 45%
- Population Mitotic Cells (%) [7]: 65%
- Population Normal (%) [7]: 55%
- Population Pyknosed Nuclei (%) [7]: 25%
- Population Tubulin-Different-Phenotype (%) [7]: 55%
- Total Cell Count [7]: 196
- Population Apoptotic (%) [8]: 44%
- Population Fragmented Nuclei (%) [8]: 28%
- Population Healthy Nuclei (%) [8]: 53%
- Population Hoechst High Intensity Objects (%) [8]: 54%
- Population Membrane Permeable-Phenotype (%) [8]: 12%
- Population Mitochondria Different-Phenotype (%) [8]: 49%
- Population Mitotic Cells (%) [8]: 55%
- Population Normal (%) [8]: 45%
- Population Pyknosed Nuclei (%) [8]: 17%
- Population Tubulin-Different-Phenotype (%) [8]: 45%
- Total Cell Count [8]: 125
- Population Apoptotic (%) [9]: 55%
- Population Fragmented Nuclei (%) [9]: 8%
- Population Healthy Nuclei (%) [9]: 85%
- Population Hoechst High Intensity Objects (%) [9]: 0%
- Population Membrane Permeable-Phenotype (%) [9]: 3%
- Population Mitochondria Different-Phenotype (%) [9]: 7%
- Population Mitotic Cells (%) [9]: 44%
- Population Normal (%) [9]: 99%
- Population Pyknosed Nuclei (%) [9]: 6%
- Population Tubulin-Different-Phenotype (%) [9]: 10%
- Total Cell Count [9]: 179
- Population Apoptotic (%) [10]: 30%
- Population Fragmented Nuclei (%) [10]: 4%
- Population Healthy Nuclei (%) [10]: 90%
- Population Hoechst High Intensity Objects (%) [10]: 1%
- Population Membrane Permeable-Phenotype (%) [10]: 1%
- Population Mitochondria Different-Phenotype (%) [10]: 15%
- Population Mitotic Cells (%) [10]: 70%
- Population Normal (%) [10]: 98%
- Population Pyknosed Nuclei (%) [10]: 5%
- Population Tubulin-Different-Phenotype (%) [10]: 43%
- Total Cell Count [10]: 104
- Population Apoptotic (%) [11]: 39%
- Population Fragmented Nuclei (%) [11]: 26%
- Population Healthy Nuclei (%) [11]: 47%
- Population Hoechst High Intensity Objects (%) [11]: 44%
- Population Membrane Permeable-Phenotype (%) [11]: 23%
- Population Mitochondria Different-Phenotype (%) [11]: 18%
- Population Mitotic Cells (%) [11]: 60%
- Population Normal (%) [11]: 55%
- Population Pyknosed Nuclei (%) [11]: 25%
- Population Tubulin-Different-Phenotype (%) [11]: 36%
- Total Cell Count [11]: 279
- Population Apoptotic (%) [12]: 63%
- Population Fragmented Nuclei (%) [12]: 34%
- Population Healthy Nuclei (%) [12]: 49%
- Population Hoechst High Intensity Objects (%) [12]: 48%
- Population Membrane Permeable-Phenotype (%) [12]: 27%
- Population Mitochondria Different-Phenotype (%) [12]: 27%
- Population Mitotic Cells (%) [12]: 36%
- Population Normal (%) [12]: 51%
- Population Pyknosed Nuclei (%) [12]: 16%
- Population Tubulin-Different-Phenotype (%) [12]: 31%
- Total Cell Count [12]: 172

SMILES: Cn1cncc1[C@@](O)(COc1ccc(C#N)cc1-c1ccc(OC(F)(F)F)cc1)c1ccc(C#N)cc1 [A-108]
- Population Apoptotic (%) [3]: 38% and 53%
- Population Healthy Nuclei (%) [3]: 70% and 84%
- Population Hoechst High Intensity Objects (%) [3]: 3%
- Population Membrane Permeable-Phenotype (%) [3]: 31% and 17%
- Population Mitochondria Different-Phenotype (%) [3]: 42% and 25%
- Population Mitotic Cells (%) [3]: 61% and 46%
- Population Normal (%) [3]: 96%
- Population Pyknosed Nuclei (%) [3]: 17% and 11%
- Total Cell Count [3]: 188 and 136
- Population Apoptotic (%) [4]: 43% and 50%
- Population Healthy Nuclei (%) [4]: 60% and 90%
- Population Hoechst High Intensity Objects (%) [4]: 19% and 8%
- Population Mitochondria Different-Phenotype (%) [4]: 63% and 21%
- Population Mitotic Cells (%) [4]: 56% and 50%
- Population Normal (%) [4]: 80% and 91%
- Total Cell Count [4]: 101 and 164
- Population Fragmented Nuclei (%) [7]: 8% and 3%
- Population Healthy Nuclei (%) [7]: 74% and 86%
- Population Hoechst High Intensity Objects (%) [7]: 2% and 4%
- Population Membrane Permeable-Phenotype (%) [7]: 29% and 11%
- Population Mitochondria Different-Phenotype (%) [7]: 37% and 20%
- Population Mitotic Cells (%) [7]: 28% and 77%
- Population Normal (%) [7]: 97% and 95%
- Population Pyknosed Nuclei (%) [7]: 17% and 10%
- Total Cell Count [7]: 190 and 184
- Population Apoptotic (%) [8]: 80% and 45%
- Population Fragmented Nuclei (%) [8]: 18%
- Population Healthy Nuclei (%) [8]: 55% and 85%
- Population Hoechst High Intensity Objects (%) [8]: 7%
- Population Mitochondria Different-Phenotype (%) [8]: 75% and 28%
- Population Mitotic Cells (%) [8]: 19% and 54%
- Population Normal (%) [8]: 92%
- Population Tubulin-Different-Phenotype (%) [8]: 73% and 25%
- Total Cell Count [8]: 88 and 199
